We go through 37 molecules from ChEMBL document CHEMBL5046217, “Discovery of New Imidazo[2,1-b]thiazole Derivatives as Potent Pan-RAF Inhibitors with Promising In Vitro and In Vivo Anti-melanoma Activity” (J Med Chem, 2021).

The target of experiment [1] is Serine/threonine-protein kinase B-raf (Homo sapiens, UniProt P15056). Put plainly: Inhibition of human wild type BRAF using myelin basic protein as substrate in presence of [gamma-33P]ATP incubated for 40 mins by scintillation counting method. The method in brief:
(§1)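 Radiometric kinase assay run at Reaction Biology. Kinase (5−10 mU) in 25 mM Tris pH 7.5, 0.02 mM EGTA, 10 mM magnesium acetate with 0.66 mg/mL myelin basic protein and [γ-33P]ATP at 1 μM ATP. Reaction started with Mg-ATP and run 40 min at room temperature, then stopped with 3% phosphoric acid. Spotted on P30 filtermat, washed, scintillation counted.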

In experiment [2] the target is RAF proto-oncogene serine/threonine-protein kinase (Homo sapiens, UniProt P04049). Put plainly: Inhibition of human wild type CRAF using myelin basic protein as substrate in presence of [gamma-33P]ATP incubated for 40 mins by scintillation counting method.
Experiment [3] concerns the target Serine/threonine-protein kinase B-raf (Homo sapiens, UniProt P15056, V600E). As to the kind of experiment: Inhibition of human BRAF V600E mutant using myelin basic protein as substrate in presence of [gamma-33P]ATP incubated for 40 mins by scintillation counting method. Put shortly: as §1
Experiment [4] deals with Panel melanoma (Carcinoma cell lines). Put plainly: cells. As to conditions: Homo sapiens, 48 h, read-out: INH.

By IC50 is commonly meant the point on the concentration scale where inhibition reaches its midpoint.

Molecules are shown by their SMILES. Some results are limits rather than exact numbers.

Sequence of Serine/threonine-protein kinase B-raf (Homo sapiens, UniProt P15056, V600E) (P15056 2-766 V600E limits assumed): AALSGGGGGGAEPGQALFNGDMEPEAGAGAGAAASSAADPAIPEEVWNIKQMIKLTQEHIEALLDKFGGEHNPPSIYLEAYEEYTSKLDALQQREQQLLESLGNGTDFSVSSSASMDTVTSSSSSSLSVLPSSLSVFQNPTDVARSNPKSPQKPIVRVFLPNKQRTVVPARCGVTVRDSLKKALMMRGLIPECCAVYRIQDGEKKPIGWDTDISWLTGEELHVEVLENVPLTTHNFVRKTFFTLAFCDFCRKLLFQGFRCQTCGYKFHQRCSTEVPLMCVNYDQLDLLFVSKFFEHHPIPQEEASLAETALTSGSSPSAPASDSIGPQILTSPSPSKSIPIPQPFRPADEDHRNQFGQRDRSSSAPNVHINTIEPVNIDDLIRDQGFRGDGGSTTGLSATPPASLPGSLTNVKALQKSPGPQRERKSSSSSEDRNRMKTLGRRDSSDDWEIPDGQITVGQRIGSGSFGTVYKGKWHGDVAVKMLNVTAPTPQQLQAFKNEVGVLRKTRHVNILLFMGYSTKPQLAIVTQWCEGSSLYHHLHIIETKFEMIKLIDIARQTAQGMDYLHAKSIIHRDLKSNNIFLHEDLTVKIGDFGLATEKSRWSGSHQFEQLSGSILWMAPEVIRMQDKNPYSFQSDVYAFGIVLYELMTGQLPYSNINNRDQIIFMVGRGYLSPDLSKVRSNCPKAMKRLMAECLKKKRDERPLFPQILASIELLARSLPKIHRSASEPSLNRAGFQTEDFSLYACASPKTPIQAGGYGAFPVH
Sequence of Serine/threonine-protein kinase B-raf (Homo sapiens, UniProt P15056) (P15056 whole entry): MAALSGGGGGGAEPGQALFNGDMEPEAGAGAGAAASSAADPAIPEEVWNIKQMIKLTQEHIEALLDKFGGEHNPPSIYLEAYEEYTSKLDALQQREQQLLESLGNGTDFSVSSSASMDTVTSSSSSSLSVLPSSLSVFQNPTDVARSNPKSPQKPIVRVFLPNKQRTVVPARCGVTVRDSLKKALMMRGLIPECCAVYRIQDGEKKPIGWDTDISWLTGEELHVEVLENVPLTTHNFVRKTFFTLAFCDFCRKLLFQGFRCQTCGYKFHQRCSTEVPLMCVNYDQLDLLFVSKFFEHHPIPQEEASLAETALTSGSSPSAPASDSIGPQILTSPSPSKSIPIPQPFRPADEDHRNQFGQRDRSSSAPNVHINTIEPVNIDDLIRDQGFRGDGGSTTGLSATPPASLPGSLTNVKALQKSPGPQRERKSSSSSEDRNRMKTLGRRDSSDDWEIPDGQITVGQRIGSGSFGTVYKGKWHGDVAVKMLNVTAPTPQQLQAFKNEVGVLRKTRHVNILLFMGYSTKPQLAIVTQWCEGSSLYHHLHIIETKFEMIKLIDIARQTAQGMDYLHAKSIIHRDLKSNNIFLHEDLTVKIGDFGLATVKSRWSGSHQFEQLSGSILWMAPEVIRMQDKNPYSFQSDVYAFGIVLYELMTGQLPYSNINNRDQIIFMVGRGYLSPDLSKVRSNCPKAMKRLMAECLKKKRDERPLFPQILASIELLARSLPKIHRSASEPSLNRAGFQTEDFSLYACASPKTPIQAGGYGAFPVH
Sequence of RAF proto-oncogene serine/threonine-protein kinase (P04049 whole entry): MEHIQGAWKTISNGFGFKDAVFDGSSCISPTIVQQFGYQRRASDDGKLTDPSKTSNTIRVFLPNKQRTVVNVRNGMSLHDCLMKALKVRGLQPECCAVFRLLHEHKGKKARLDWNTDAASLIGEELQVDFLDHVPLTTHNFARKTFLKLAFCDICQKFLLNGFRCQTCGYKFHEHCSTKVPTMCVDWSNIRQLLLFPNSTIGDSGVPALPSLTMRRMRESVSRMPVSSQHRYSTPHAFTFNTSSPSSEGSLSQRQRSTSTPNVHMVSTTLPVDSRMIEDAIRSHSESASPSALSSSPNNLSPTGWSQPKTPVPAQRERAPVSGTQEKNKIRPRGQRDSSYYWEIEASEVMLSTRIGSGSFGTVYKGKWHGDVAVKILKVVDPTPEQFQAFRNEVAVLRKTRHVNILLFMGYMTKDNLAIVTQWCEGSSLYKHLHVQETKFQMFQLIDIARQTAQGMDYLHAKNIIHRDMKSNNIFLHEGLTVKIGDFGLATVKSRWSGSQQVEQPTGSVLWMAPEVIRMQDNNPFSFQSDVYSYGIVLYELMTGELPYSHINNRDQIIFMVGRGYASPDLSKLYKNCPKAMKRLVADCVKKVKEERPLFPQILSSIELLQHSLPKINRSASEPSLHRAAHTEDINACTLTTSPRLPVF

For the molecule `COc1cccc(-c2nc3sccn3c2-c2ccnc(NCCN3CCN(Cc4ccccc4)S3(=O)=O)n2)c1`, the concentration for half-maximal inhibition (IC50) in experiment [1] was 17.3 nM; in experiment [2], 4.32 nM; in experiment [3] it was 8.36 nM.

With `COc1cccc(-c2nc3sccn3c2-c2ccnc(NCCNS(=O)(=O)c3ccc(F)cc3)n2)c1`, the results for the IC50 in experiment [1], in experiment [2] and in experiment [3] were 522 nM, 100 nM and 115 nM, respectively.

Take `COc1ccc(-c2nc3sccn3c2-c2ccnc(NCCNS(=O)(=O)c3ccc(OC)cc3)n2)cc1`: the 50% inhibitory concentration (IC50) came to 9890 nM in experiment [1], 24300 nM in experiment [2] and 26300 nM in experiment [3].

In the case of `Cc1ccc(S(=O)(=O)NCCNc2nccc(-c3c(-c4cccc(O)c4)nc4sccn34)n2)cc1`, the IC50 amounted to 64 nM in experiment [1], 62 nM in experiment [2] and 55 nM in experiment [3].

Take `COc1cccc(-c2nc3sccn3c2-c2ccnc(NCCN3CCCNS3(=O)=O)n2)c1`: the half-maximal inhibitory concentration (IC50) in experiment [1] was 18.1 nM; in experiment [2] it was 7.22 nM; in experiment [3], 9.96 nM.

`O=S1(=O)NCCN1CCNc1nccc(-c2c(-c3cccc(O)c3)nc3sccn23)n1`: the IC50 in experiment [1] worked out at 7.25 nM; in experiment [2] it was 6.32 nM; in experiment [3], 4.56 nM.

Take `COc1cccc(-c2nc3sccn3c2-c2ccnc(NCCN3CCCN(C)S3(=O)=O)n2)c1`: the values for the IC50 in experiment [1], in experiment [2] and in experiment [3] were 8.26 nM, 2.33 nM and 2.62 nM, respectively.

Take `COc1cccc(-c2nc3sccn3c2-c2ccnc(NCCN3CCNS3(=O)=O)n2)c1`: the IC50 in experiment [1] stood at 20.3 nM; in experiment [2], 5.61 nM; in experiment [3], 10.5 nM.

Regarding `COc1cccc(-c2nc3sccn3c2-c2ccnc(NCCCNS(=O)(=O)c3ccc4ccccc4c3)n2)c1`, the IC50 in experiment [1] amounted to 842 nM; in experiment [2], 172 nM; in experiment [3], 165 nM.

Regarding `O=S(=O)(NCCNc1nccc(-c2c(-c3ccccc3)nc3sccn23)n1)c1ccc(O)cc1`, the IC50 came to 97 nM in experiment [1], 75 nM in experiment [2] and 65 nM in experiment [3].

With `COc1cccc(-c2nc3sccn3c2-c2ccnc(NCCNS(=O)(=O)c3cccc(F)c3)n2)c1`, the figures for the IC50 in experiment [1], in experiment [2] and in experiment [3] were 561 nM, 106 nM and 112 nM, respectively.

In the case of `CC(C)(C)OC(=O)N1CCCN(CCNc2nccc(-c3c(-c4cccc(O)c4)nc4sccn34)n2)S1(=O)=O`, the IC50 amounted to 11.2 nM in experiment [1], 9.98 nM in experiment [2] and 9.57 nM in experiment [3].

`COc1cccc(-c2nc3sccn3c2-c2ccnc(NCCCNS(=O)(=O)c3ccccc3)n2)c1`: the figures for the IC50 in experiment [1], in experiment [2] and in experiment [3] were 721 nM, 129 nM and 109 nM, respectively.

`Cc1ccc(S(=O)(=O)NCCNc2nccc(-c3c(-c4ccc(O)cc4)nc4sccn34)n2)cc1`: the figures for the IC50 in experiment [1], in experiment [2] and in experiment [3] were 11300 nM, 16500 nM and 21300 nM, respectively.

On to `O=S1(=O)NCCCN1CCNc1nccc(-c2c(-c3cccc(O)c3)nc3sccn23)n1`, for which the IC50 is 9.56 nM in experiment [1], 7.21 nM in experiment [2] and 5.21 nM in experiment [3].

In the case of `COc1cccc(-c2nc3sccn3c2-c2ccnc(NCCCNS(=O)(=O)c3ccc(F)cc3)n2)c1`, the values for the IC50 in experiment [1], in experiment [2] and in experiment [3] were 430 nM, 95.2 nM and 90.3 nM, respectively. Besides, the inhibition at 10 µM in experiment [4] was 101%.

As for `COc1ccc(S(=O)(=O)NCCNc2nccc(-c3c(-c4cccc(OC)c4)nc4sccn34)n2)cc1`, the values for the IC50 in experiment [1], in experiment [2] and in experiment [3] were 745 nM, 151 nM and 160 nM, respectively.

For `Cc1ccc(S(=O)(=O)NCCNc2nccc(-c3c(-c4ccccc4)nc4sccn34)n2)cc1`, the IC50 in experiment [1] is 623 nM; in experiment [2], 251 nM; in experiment [3], 89.3 nM.

For the molecule `O=S(=O)(NCCCNc1nccc(-c2c(-c3ccccc3)nc3sccn23)n1)c1ccc(F)cc1`, the results for the IC50 in experiment [1], in experiment [2] and in experiment [3] were 276 nM, 87.8 nM and 57.7 nM, respectively. In addition, the inhibition at 10 µM in experiment [4] is 59.7%.

For the molecule `COc1ccc(-c2nc3sccn3c2-c2ccnc(NCCNS(=O)(=O)c3cccc4ccccc34)n2)cc1`, the IC50 was 20800 nM in experiment [1], 28900 nM in experiment [2] and greater than 35000 nM in experiment [3].

In the case of `COc1ccc(S(=O)(=O)NCCCNc2nccc(-c3c(-c4cccc(OC)c4)nc4sccn34)n2)cc1`, the figures for the IC50 in experiment [1], in experiment [2] and in experiment [3] were 589 nM, 164 nM and 156 nM, respectively.

`Cc1ccc(S(=O)(=O)NCCCNc2nccc(-c3c(-c4cccc(O)c4)nc4sccn34)n2)cc1`: the IC50 in experiment [1] was 18 nM; in experiment [2], 13 nM; in experiment [3] it was 9 nM.

With `O=S(=O)(NCCNc1nccc(-c2c(-c3ccccc3)nc3sccn23)n1)c1ccc(F)cc1`, the half-inhibitory concentration (IC50) was determined as 375 nM in experiment [1], 112 nM in experiment [2] and 69.1 nM in experiment [3].

For the molecule `COc1ccc(-c2nc3sccn3c2-c2ccnc(NCCNS(=O)(=O)c3ccc(F)cc3)n2)cc1`, the IC50 is 9210 nM in experiment [1], 32200 nM in experiment [2] and 13200 nM in experiment [3].

As for `O=S(=O)(NCCCNc1nccc(-c2c(-c3cccc(O)c3)nc3sccn23)n1)c1ccccc1`, the IC50 was found to be 29 nM in experiment [1], 23 nM in experiment [2] and 20 nM in experiment [3].

On to `COc1cccc(-c2nc3sccn3c2-c2ccnc(NCCN3CC(C)(C)NS3(=O)=O)n2)c1`, for which the IC50 in experiment [1] amounted to 13.7 nM; in experiment [2] it was 5.63 nM; in experiment [3], 8.65 nM.

For `COc1ccc(S(=O)(=O)NCCCNc2nccc(-c3c(-c4ccccc4)nc4sccn34)n2)cc1`, the IC50 in experiment [1] was found to be 299 nM; in experiment [2], 98.3 nM; in experiment [3] it was 66.1 nM.

`COc1cccc(-c2nc3sccn3c2-c2ccnc(NCCN3CCCN(C(=O)OC(C)(C)C)S3(=O)=O)n2)c1`: the IC50 turned out to be 23.3 nM in experiment [1], 11.2 nM in experiment [2] and 12.6 nM in experiment [3].

For `COc1cccc(-c2nc3sccn3c2-c2ccnc(NCCN3CCN(C)S3(=O)=O)n2)c1`, the IC50 in experiment [1] is 6.12 nM; in experiment [2] it was 2.52 nM; in experiment [3] it was 1.51 nM.

With `O=S(=O)(NCCNc1nccc(-c2c(-c3cccc(O)c3)nc3sccn23)n1)c1ccccc1`, the IC50 in experiment [1] worked out at 35 nM; in experiment [2] it was 21 nM; in experiment [3], 19 nM.

For `O=S1(=O)N(CCNc2nccc(-c3c(-c4cccc(O)c4)nc4sccn34)n2)CCN1Cc1ccccc1`, the IC50 in experiment [1] was 15.5 nM; in experiment [2] it was 3.91 nM; in experiment [3] it was 7.25 nM.

Regarding `Cc1ccc(S(=O)(=O)NCCCNc2nccc(-c3c(-c4ccccc4)nc4sccn34)n2)cc1`, the IC50 in experiment [1] was found to be 521 nM; in experiment [2], 201 nM; in experiment [3] it was 85.3 nM.

For `COc1cccc(-c2nc3sccn3c2-c2ccnc(NCCNS(=O)(=O)c3ccc(C)cc3)n2)c1`, the IC50 worked out at 987 nM in experiment [1], 163 nM in experiment [2] and 177 nM in experiment [3].

In the case of `CC1(C)CN(CCNc2nccc(-c3c(-c4cccc(O)c4)nc4sccn34)n2)S(=O)(=O)N1`, the IC50 in experiment [1] worked out at 10.3 nM; in experiment [2], 4.26 nM; in experiment [3], 6.35 nM. In addition, the inhibition at 10 µM in experiment [4] stood at 79.7%.

Take `COc1cccc(-c2nc3sccn3c2-c2ccnc(NCCNS(=O)(=O)c3ccccc3)n2)c1`: the IC50 in experiment [1] is 941 nM; in experiment [2] it was 220 nM; in experiment [3], 120 nM.

Regarding `O=S(=O)(NCCNc1nccc(-c2c(-c3ccc(O)cc3)nc3sccn23)n1)c1ccc(O)cc1`, the values for the IC50 in experiment [1], in experiment [2] and in experiment [3] were 9710 nM, 19400 nM and 25100 nM, respectively.

For `COc1cccc(-c2nc3sccn3c2-c2ccnc(NCCCNS(=O)(=O)c3ccc(C)cc3)n2)c1`, the IC50 was found to be 894 nM in experiment [1], 209 nM in experiment [2] and 168 nM in experiment [3].
